Laboratory results from ChEMBL document CHEMBL1122632, “Synthesis and antitumor activity of cis-dichloroplatinum (II)-N-aminated nucleoside complexes” (J Med Chem, 1984).
pIC50: −log10 of the molar value. “And” between values parts separate entries of the source, which are not always exact repeats. Equal entries are not always repeated.

Key:
L1210 [1] = assay: In vitro inhibition of L1210 (murine leukemia) cell growth.; type: functional, cell-based, Mus musculus
In short: (§1)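 L1210 cells (10^5 in 1 mL) were grown in RPMI 1640 with 10% FCS and kanamycin, at 37 °C in CO2, for 48 h. Compounds were heated at 110 °C for 8 h, dissolved in medium and tested at ≥6 concentrations. Viability was scored by 0.17% Trypan blue exclusion against drug-free controls. IC50 was the concentration halving living cell number, taken from the log-probit dose-response curve.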

L1210 [2] = assay: Median survival time (MST) of mice bearing L1210 cells was determined at a dose of 25 mg/kg x 2 days administered ip.; type: functional, organism-based; design: dose 25 mg/kg; settings: Mus musculus
In short: (§2)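 (BALB/c × DBA/2)F1 mice (20 g) were implanted ip with 10^4 L1210 cells. Compounds in saline (0.2 mL) were given ip on days 1 and 5; doses above 100 mg/kg were homogenized with Nikkol (7× by weight). Activity was scored as median survival time of treated mice and expressed as T/C, the ratio of treated to control median survival time.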

L1210 [3] = assay: Median survival time (MST) of mice bearing L1210 cells was determined at a dose of 50 mg/kg x 2 days administered ip.; type: functional, organism-based; design: dose 50 mg/kg; settings: Mus musculus; in short: as §2
L1210 [4] = assay: Median survival time (MST) of mice bearing L1210 cells was determined at a dose of 100 mg/kg x 2 days administered ip.; type: functional, organism-based; design: dose 100 mg/kg; settings: Mus musculus; in short: as §2
L1210 [5] = assay: Ratio of median survival time of the mice bearing L1210 cells in treated(T) vs. control(C) at a dose of 800 mg/kg x 2 days; type: functional, organism-based; design: dose 800 mg/kg; settings: Mus musculus; in short: as §2
L1210 [6] = assay: Median survival time (MST) of mice bearing L1210 cells was determined at a dose of 200 mg/kg x 2 days administered ip.; type: functional, organism-based; design: dose 200 mg/kg; settings: Mus musculus; in short: as §2
L1210 [7] = assay: Ratio of median survival time of the mice bearing L1210 cells in treated(T) vs. control(C) at a dose of 50 mg/kg x 2 days; type: functional, organism-based; design: dose 50 mg/kg; settings: Mus musculus; in short: as §2
L1210 [8] = assay: Ratio of median survival time of the mice bearing L1210 cells in treated(T) vs. control(C) at a dose of 200 mg/kg x 2 days; type: functional, organism-based; design: dose 200 mg/kg; settings: Mus musculus; in short: as §2
L1210 [9] = assay: Median survival time (MST) of mice bearing L1210 cells was determined at a dose of 800 mg/kg x 2 days administered ip.; type: functional, organism-based; design: dose 800 mg/kg; settings: Mus musculus; in short: as §2
L1210 [10] = assay: Ratio of median survival time of the mice bearing L1210 cells in treated(T) vs. control(C) at a dose of 25 mg/kg x 2 days; type: functional, organism-based; design: dose 25 mg/kg; settings: Mus musculus; in short: as §2
L1210 [11] = assay: Ratio of median survival time of the mice bearing L1210 cells in treated(T) vs. control(C) at a dose of 100 mg/kg x 2 days; type: functional, organism-based; design: dose 100 mg/kg; settings: Mus musculus; in short: as §2
L1210 [12] = assay: Median survival time (MST) of mice bearing L1210 cells was determined at a dose of 115 mg/kg x 2 days administered ip; Toxic.; type: functional, organism-based; design: dose 115 mg/kg; settings: Mus musculus; in short: as §2
L1210 [13] = assay: Median survival time (MST) of mice bearing L1210 cells was determined at a dose of 2 mg/kg x 2 days administered ip; Toxic.; type: functional, organism-based; design: dose 2 mg/kg; settings: Mus musculus; in short: as §2
Mus musculus [14] = assay: Blood urea nitrogen values in ICR mice after intraperitoneal administration at an equivalent molar dose of the LD50 of […](13 mg/kg) on day 6; type: functional, organism-based
In short: (§3)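 ICR mice (25-30 weeks, 39 ± 4 g), 5-6 per group, given one ip dose of 0.043 mmol/kg, equimolar to 13 mg/kg cis-DDP. On days 3, 6 and 9, blood was drawn from the heart under ether anesthesia and stored frozen. BUN was measured later by a modified urease indophenol method. Results are mean ± SD, mg/100 mL blood, compared with untreated controls.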

Mus musculus [15] = assay: Effect on body weight in ICR mice was determined after intraperitoneal administration on day 6; type: functional, organism-based
In short: (§4)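 ICR mice (25-30 weeks, 39 ± 4 g), 5-6 per group, given one ip dose of 0.043 mmol/kg, equimolar to 13 mg/kg cis-DDP. Body and kidney weights were taken on days 3, 6 and 9 and compared with untreated controls. Weights are paired, mean ± SD.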

Mus musculus [16] = assay: Effect on body weight in ICR mice was determined after intraperitoneal administration on day 3; type: functional, organism-based; in short: as §4
Mus musculus [17] = assay: Effect on body weight in ICR mice was determined after intraperitoneal administration on day 9; All death; type: functional, organism-based; in short: as §4
Mus musculus [18] = assay: Blood urea nitrogen values in ICR mice after intraperitoneal administration at an equivalent molar dose of the LD50 of […](13 mg/kg) on day 9; All death; type: functional, organism-based; in short: as §3
Mus musculus [19] = assay: Effect on kidney weight in ICR mice was determined after intraperitoneal administration on day 6; type: functional, organism-based; in short: as §4
Mus musculus [20] = assay: Blood urea nitrogen values in ICR mice after intraperitoneal administration at an equivalent molar dose of the LD50 of […](13 mg/kg) on day 3; type: functional, organism-based; in short: as §3
Mus musculus [21] = assay: Effect on kidney weight in ICR mice was determined after intraperitoneal administration on day 3; type: functional, organism-based; in short: as §4
L1210 [22] = assay: Ratio of median survival time of the mice bearing L1210 cells in treated(T) vs. control(C) at a dose of 112 mg/kg x 2 days; type: functional, Mus musculus
In short: (§5)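 (BALB/c x DBA/2)F1 mice, 20 g, implanted ip with 10^4 L1210 cells. Test samples in saline (0.2 mL) given ip on days 1 and 5 after tumor inoculation; doses above 100 mg/kg homogenized with Nikkol (7 times by weight) as vehicle. Activity from median survival time of treated group versus control group (T/C).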

L1210 [23] = assay: Median survival time (MST) of mice bearing L1210 cells was determined at a dose of 2 mg/kg x 2 days administered ip.; type: functional, Mus musculus; in short: as §5
L1210 [24] = assay: In vitro inhibitory effect on growth of L1210 cells; 1.5*10e-3; type: functional, cell-based; settings: Mus musculus; in short: as §1
L1210 [25] = assay: Median survival time (MST) of mice bearing L1210 cells was determined at a dose of 114 mg/kg x 2 days administered ip.; type: functional, Mus musculus; in short: as §5
L1210 [26] = assay: Ratio of median survival time of the mice bearing L1210 cells in treated(T) vs. control(C) at a dose of 30 mg/kg x 2 days; type: functional, Mus musculus; in short: as §5
L1210 [27] = assay: Ratio of median survival time of the mice bearing L1210 cells in treated(T) vs. control(C) at a dose of 114 mg/kg x 2 days; type: functional, Mus musculus; in short: as §5
L1210 [28] = assay: Ratio of median survival time of the mice bearing L1210 cells in treated(T) vs. control(C) at a dose of 2 mg/kg x 2 days; type: functional, Mus musculus; in short: as §5
L1210 [29] = assay: In vitro inhibitory effect on growth of L1210 cells; (10E-6); type: functional, cell-based; settings: Mus musculus; in short: as §1
[30] = Mus musculus, L1210, read-out: IC50

## CISPLATIN [listing 1 of 2 here]
L1210 [1]; l1210
  IC50: 0.19 µg/mL
L1210 [1]; l1210, read-out: IC50
  pIC50: 6.20

## 5-amino-1-beta-D-ribofuranosylimidazole-4-carboxamide-dichloroplatinum (II)
L1210 [2]
  MST: 9 days
L1210 [3]
  MST: 9 days
L1210 [4]
  MST: 10 days
L1210 [5]
  T/C: 125%
L1210 [6]
  MST: 11 days
L1210 [7]
  T/C: 100%
L1210 [8]
  T/C: 122%
L1210 [9]
  MST: 10 days
L1210 [10]
  T/C: 100%
L1210 [11]
  T/C: 111%

## Nc1ncnc2c1ccn2[C@@H]1O[C@H](CO)[C@@H](O)[C@H]1O [TUBERCIDIN]
L1210 [1]; [30]
  IC50: 0.018 µg/mL and 67.7 nM

## N=c1ccn([C@@H]2O[C@H](CO)[C@@H](O)[C@H]2O)c(=O)n1N
L1210 [1]; [30]
  IC50: 400 µg/mL and 1.36 mM

## 3-amino-cytidine hydrochloridecis-DDP
L1210 [12]
  MST: Toxic
L1210 [13]
  MST: Toxic

## CISPLATIN [listing 2 of 2 here]
Mus musculus [14]
  Blood urea nitrogen: 45.3 mg 100ml-1
Mus musculus [15]
  Body weight: 31
Mus musculus [16]
  Body weight: 34
Mus musculus [17]
  Body weight: All death
Mus musculus [18]
  Blood urea nitrogen: All death
Mus musculus [19]
  Kidney weight: 555
Mus musculus [20]
  Blood urea nitrogen: 37 mg 100ml-1
Mus musculus [21]
  Kidney weight: 599

## N=c1ccn([C@@H]2O[C@H](CO)[C@@H](O)[C@@H]2O)c(=O)n1N
L1210 [22]
  T/C: 100%
L1210 [23]
  MST: 9.5 days
L1210 [24]
  pIC50: 2.82
L1210 [25]
  MST: 10 days
L1210 [1]; [30]
  IC50: 45 µg/mL
L1210 [26]
  T/C: 95%

## N=c1c2ccn(C3O[C@H](CO)[C@@H](O)[C@H]3O)c2ncn1N (stereo partly specified)
L1210 [27]
  T/C: 95%
L1210 [23]
  MST: 11 days
L1210 [25]
  MST: 9.5 days
L1210 [1]; [30]
  IC50: 2.7 µg/mL
L1210 [28]
  T/C: 110%
L1210 [29]
  pIC50: 5.07
